# Experimental data: ChEMBL document CHEMBL3102739, “Synthesis and antiproliferative activity of conformationally restricted 1,2,3-triazole analogues of combretastatins in the sea urchin embryo model and against human cancer cell lines” (Bioorg Med Chem, 2014)
# How the values were obtained:
# [1] = test system: MDA-MB-468; experiment: Growth inhibition of human MDA-MB-468 cells after 48 hrs by SRB assay; type: functional; details: MDA-MB-468, 48 h
# [2] = Growth inhibition of human Hs578T cells after 48 hrs by SRB assay; type: functional; details: Hs-578T
# [3] = test system: BT-549; experiment: Growth inhibition of human BT549 cells after 48 hrs by SRB assay; type: functional; details: BT-549, 48 h
# [4] = test system: MDA-MB-231; experiment: Growth inhibition of human MDA-MB-231 cells after 48 hrs by SRB assay; type: functional; details: MDA-MB-231, 48 h
# [5] = test system: DU-145; experiment: Growth inhibition of human DU145 cells after 48 hrs by SRB assay; type: functional; details: DU-145, 48 h
# [6] = test system: MCF7; experiment: Growth inhibition of human MCF7 cells after 48 hrs by SRB assay; type: functional; details: MCF7, 48 h
# [7] = Growth inhibition of human UO31 cells after 48 hrs by SRB assay; type: functional; details: UO-31, 48 h
# [8] = test system: PC-3; experiment: Growth inhibition of human PC3 cells after 48 hrs by SRB assay; type: functional; details: PC-3, 48 h
# [9] = Growth inhibition of human RXF393 cells after 48 hrs by SRB assay; type: functional; details: RXF 393, 48 h
# [10] = test system: SN12C; experiment: Growth inhibition of human SN12C cells after 48 hrs by SRB assay; type: functional
# [11] = test system: ACHN; experiment: Growth inhibition of human ACHN cells after 48 hrs by SRB assay; type: functional
# [12] = test system: CAKI-1; experiment: Growth inhibition of human CAKI-1 cells after 48 hrs by SRB assay; type: functional; details: CAKI-1, 48 h
# [13] = test system: 786-0; experiment: Growth inhibition of human 786-0 cells after 48 hrs by SRB assay; type: functional; details: 786-0, 48 h
# [14] = test system: A498; experiment: Growth inhibition of human A498 cells after 48 hrs by SRB assay; type: functional; details: A498, 48 h
# [15] = test system: SK-OV-3; experiment: Growth inhibition of human SKOV3 cells after 48 hrs by SRB assay; type: functional; details: SK-OV-3, 48 h
# [16] = Growth inhibition of human NCI-ADR-RES cells after 48 hrs by SRB assay; type: functional
# [17] = test system: OVCAR-8; experiment: Growth inhibition of human OVCAR8 cells after 48 hrs by SRB assay; type: functional; details: OVCAR-8, 48 h
# [18] = Growth inhibition of human OVCAR4 cells after 48 hrs by SRB assay; type: functional; details: OVCAR-4, 48 h
# [19] = Growth inhibition of human OVCAR5 cells after 48 hrs by SRB assay; type: functional; details: OVCAR-5, 48 h
# [20] = test system: OVCAR-3; experiment: Growth inhibition of human OVCAR3 cells after 48 hrs by SRB assay; type: functional; details: OVCAR-3, 48 h
# [21] = test system: IGROV-1; experiment: Growth inhibition of human IGROV1 cells after 48 hrs by SRB assay; type: functional; details: IGROV-1, 48 h
# [22] = Growth inhibition of human UACC257 cells after 48 hrs by SRB assay; type: functional; details: UACC-257, 48 h
# [23] = test system: UACC-62; experiment: Growth inhibition of human UACC62 cells after 48 hrs by SRB assay; type: functional; details: UACC-62, 48 h
# [24] = test system: SK-MEL-5; experiment: Growth inhibition of human SK-MEL-5 cells after 48 hrs by SRB assay; type: functional; details: SK-MEL-5, 48 h
# [25] = test system: SK-MEL-28; experiment: Growth inhibition of human SK-MEL-28 cells after 48 hrs by SRB assay; type: functional; details: SK-MEL-28, 48 h
# [26] = test system: MDA-MB-435; experiment: Growth inhibition of human MDA-MB-435 cells after 48 hrs by SRB assay; type: functional; details: MDA-MB-435, 48 h
# [27] = test system: M14; experiment: Growth inhibition of human M14 cells after 48 hrs by SRB assay; type: functional; details: M14, 48 h
# [28] = test system: SNB-75; experiment: Growth inhibition of human SNB75 cells after 48 hrs by SRB assay; type: functional; details: SNB-75, 48 h
# [29] = Growth inhibition of human SF539 cells after 48 hrs by SRB assay; type: functional; details: SF-539, 48 h
# [30] = test system: SNB-19; experiment: Growth inhibition of human SNB19 cells after 48 hrs by SRB assay; type: functional; details: SNB-19, 48 h
# [31] = test system: SF-295; experiment: Growth inhibition of human SF295 cells after 48 hrs by SRB assay; type: functional; details: SF-295, 48 h
# [32] = test system: SF-268; experiment: Growth inhibition of human SF268 cells after 48 hrs by SRB assay; type: functional; details: SF-268, 48 h
# [33] = test system: SW-620; experiment: Growth inhibition of human SW620 cells after 48 hrs by SRB assay; type: functional; details: SW-620, 48 h
# [34] = test system: KM12; experiment: Growth inhibition of human KM12 cells after 48 hrs by SRB assay; type: functional; details: KM12, 48 h
# [35] = test system: HT-29; experiment: Growth inhibition of human HT-29 cells after 48 hrs by SRB assay; type: functional; details: HT-29, 48 h
# [36] = test system: HCT-15; experiment: Growth inhibition of human HCT15 cells after 48 hrs by SRB assay; type: functional; details: HCT-15, 48 h
# [37] = Growth inhibition of human HCC2998 cells after 48 hrs by SRB assay; type: functional; details: HCC 2998, 48 h
# [38] = test system: HCT-116; experiment: Growth inhibition of human HCT116 cells after 48 hrs by SRB assay; type: functional; details: HCT-116, 48 h
# [39] = test system: COLO 205; experiment: Growth inhibition of human COLO205 cells after 48 hrs by SRB assay; type: functional; details: COLO 205, 48 h
# [40] = test system: NCI-H522; experiment: Growth inhibition of human NCI-H522 cells after 48 hrs by SRB assay; type: functional; details: NCI-H522, 48 h
# [41] = test system: NCI-H460; experiment: Growth inhibition of human NCI-H460 cells after 48 hrs by SRB assay; type: functional; details: NCI-H460, 48 h
# [42] = test system: NCI-H322M; experiment: Growth inhibition of human NCI-H322M cells after 48 hrs by SRB assay; type: functional
# [43] = test system: NCI-H226; experiment: Growth inhibition of human NCI-H226 cells after 48 hrs by SRB assay; type: functional; details: NCI-H226, 48 h
# [44] = test system: HOP-62; experiment: Growth inhibition of human HOP62 cells after 48 hrs by SRB assay; type: functional; details: HOP-62, 48 h
# [45] = test system: A549; experiment: Growth inhibition of human A549 cells after 48 hrs by SRB assay; type: functional; details: A549, 48 h
# [46] = test system: RPMI-8226; experiment: Growth inhibition of human RPMI8226 cells after 48 hrs by SRB assay; type: functional; details: RPMI-8226, 48 h
# [47] = test system: SR; experiment: Growth inhibition of human SR cells after 48 hrs by SRB assay; type: functional
# [48] = test system: MOLT-4; experiment: Growth inhibition of human MOLT4 cells after 48 hrs by SRB assay; type: functional; details: MOLT-4, 48 h
# [49] = test system: K562; experiment: Growth inhibition of human K562 cells after 48 hrs by SRB assay; type: functional; details: K562, 48 h
# [50] = test system: CCRF-CEM; experiment: Growth inhibition of human CCRF-CEM cells after 48 hrs by SRB assay; type: functional
# [51] = test system: HL-60(TB); experiment: Growth inhibition of human HL-60(TB) cells after 48 hrs by SRB assay; type: functional; details: HL-60, 48 h
# [52] = test system: Paracentrotus lividus; experiment: Antimitotic activity against sea urchin embryo free-swimming blastula model assessed as embryo spinning compound treated at 8 to 10 hrs post-fertilization measured after 0.25 to 20 hrs; type: functional, Blastula stage
# [53] = test system: Paracentrotus lividus; experiment: Antimitotic activity against sea urchin embryo model assessed as cleavage arrest of fertilized egg compound treated at 8 to 20 mins post-fertilization and 45 to 55 mins prior to first mitotic cycle completion measured 2.5 to 5.5 hrs post-fertilization; type: functional
# Method in brief: (§1)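 Fertilized eggs are exposed 8–20 min after fertilization to 2-fold decreasing concentrations. Stocks are 10 mM in DMSO, then diluted 10-fold in 95% EtOH; final DMSO is at most 0.05% and EtOH at most 1%. Embryos are kept as a monolayer, up to 2000 embryos/mL, in filtered seawater at room temperature. The value is the threshold concentration giving cleavage alteration, embryo death before hatching or full mitotic arrest. Duplicates were run.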
# [54] = test system: Paracentrotus lividus; experiment: Antimitotic activity against sea urchin embryo model assessed as cleavage alteration of fertilized egg compound treated at 8 to 20 mins post-fertilization and 45 to 55 mins prior to first mitotic cycle completion measured 2.5 to 5.5 hrs post-fertilization; type: functional; method in brief: as §1
compound,measurement,setting,value
COc1ccc(-c2cnnn2-c2cc(OC)c3c(c2)OCO3)cc1,GI50,[1],62 nM
same,GI50,[2],154 nM
same,GI50,[3],160 nM
same,GI50,[4],135 nM
same,GI50,[5],232 nM
same,GI50,[6],47 nM
same,GI50,[7],692 nM
same,GI50,[8],150 nM
same,GI50,[9],157 nM
same,GI50,[10],486 nM
same,GI50,[11],607 nM
same,GI50,[12],98 nM
same,GI50,[13],363 nM
same,GI50,[14],49 nM
same,GI50,[15],271 nM
same,GI50,[16],38 nM
same,GI50,[17],284 nM
same,GI50,[18],4170 nM
same,GI50,[19],374 nM
same,GI50,[20],53 nM
same,GI50,[21],123 nM
same,GI50,[22],74900 nM
same,GI50,[23],72 nM
same,GI50,[24],235 nM
same,GI50,[25],725 nM
same,GI50,[26],22 nM
same,GI50,[27],61 nM
same,GI50,[28],119 nM
same,GI50,[29],95 nM
same,GI50,[30],> 100000 nM
same,GI50,[31],73 nM
same,GI50,[32],611 nM
same,GI50,[33],56 nM
same,GI50,[34],60 nM
same,GI50,[35],40 nM
same,GI50,[36],45 nM
same,GI50,[37],258 nM
same,GI50,[38],64 nM
same,GI50,[39],53 nM
same,GI50,[40],21 nM
same,GI50,[41],55 nM
same,GI50,[42],673 nM
same,GI50,[43],4670 nM
same,GI50,[44],125 nM
same,GI50,[45],88 nM
same,GI50,[46],253 nM
same,GI50,[47],41 nM
same,GI50,[48],122 nM
same,GI50,[49],41 nM
same,GI50,[50],132 nM
same,GI50,[51],51 nM
same,EC,[52],0.5 µM
same,EC,[53],0.1 µM
same,EC,[54],0.01 µM
